The target of experiment [1] is T1, Amine oxidase [flavin-containing] A (Rattus norvegicus, UniProt P21396).
T1 sequence (P21396 whole entry): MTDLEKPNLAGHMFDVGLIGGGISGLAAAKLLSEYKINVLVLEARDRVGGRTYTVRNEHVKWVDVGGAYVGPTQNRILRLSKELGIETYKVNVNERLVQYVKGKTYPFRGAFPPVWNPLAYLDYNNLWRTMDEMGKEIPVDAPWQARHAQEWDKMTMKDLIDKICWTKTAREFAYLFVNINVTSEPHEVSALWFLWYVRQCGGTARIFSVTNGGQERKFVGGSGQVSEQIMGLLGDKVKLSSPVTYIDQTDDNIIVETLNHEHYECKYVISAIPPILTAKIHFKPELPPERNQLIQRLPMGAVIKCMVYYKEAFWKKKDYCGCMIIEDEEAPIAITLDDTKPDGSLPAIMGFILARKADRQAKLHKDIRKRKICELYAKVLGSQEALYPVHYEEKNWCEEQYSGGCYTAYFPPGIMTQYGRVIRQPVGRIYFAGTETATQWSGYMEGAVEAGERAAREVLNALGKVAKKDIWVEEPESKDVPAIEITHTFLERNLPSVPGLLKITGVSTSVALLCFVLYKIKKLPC
Kind of experiment: Inhibitory activity of compound against Monoamine oxidase A isolated from rat liver mitochondria using [14C]5-HT creatinine sulfate; NI denotes no inhibition at 1000 uM. The gist of the method: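 Rat liver mitochondria from differential centrifugation, in 50 mM phosphate buffer pH 7.4. Preincubated with inhibitor (10⁻⁸–10⁻³ or 10⁻⁴ M) for 60 min at 37 °C. MAO-A activity measured radiometrically as ¹⁴C-aldehyde formed from 0.1 mM [¹⁴C]-5-hydroxytryptamine creatinine sulfate; IC50 reported.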

Experiment [2] concerns the target T2, Amine oxidase [flavin-containing] B (Rattus norvegicus, UniProt P19643).
T2 sequence (P19643 whole entry): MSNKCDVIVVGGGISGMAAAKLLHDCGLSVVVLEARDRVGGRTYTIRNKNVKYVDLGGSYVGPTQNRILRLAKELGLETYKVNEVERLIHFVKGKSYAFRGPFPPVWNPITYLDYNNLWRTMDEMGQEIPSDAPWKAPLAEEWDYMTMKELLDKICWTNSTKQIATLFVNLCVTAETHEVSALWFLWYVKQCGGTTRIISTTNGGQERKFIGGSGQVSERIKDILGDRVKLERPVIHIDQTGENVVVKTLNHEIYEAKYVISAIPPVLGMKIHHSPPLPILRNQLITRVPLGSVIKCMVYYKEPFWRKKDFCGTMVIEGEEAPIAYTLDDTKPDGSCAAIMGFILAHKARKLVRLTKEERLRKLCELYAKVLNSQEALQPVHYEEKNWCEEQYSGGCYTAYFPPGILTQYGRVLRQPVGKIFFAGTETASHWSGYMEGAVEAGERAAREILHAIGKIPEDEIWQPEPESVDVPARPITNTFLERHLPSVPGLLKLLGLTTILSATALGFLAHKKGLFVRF
Kind of experiment: Inhibitory activity against Monoamine oxidase B isolated from rat liver mitochondria using [14C]phenylethylamine; NI denotes no inhibition at 1000 uM. A digest of the protocol:
(§1)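 Rat liver mitochondria from differential centrifugation, in 50 mM phosphate buffer pH 7.4. Preincubated with inhibitor (10⁻⁸–10⁻³ or 10⁻⁴ M) for 60 min at 37 °C. MAO-B activity measured radiometrically as ¹⁴C-aldehyde formed from 10 μM [¹⁴C]-phenylethylamine; IC50 reported.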

Experiment [3] relates to Mycobacterium tuberculosis. Kind of experiment: In vitro inhibition of Mycobacterium tuberculosis H37Rv, determined at 0.2 ug/mL. The experiment is classed as functional. A digest of the protocol: (§2)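 M. tuberculosis H37Rv (Pasteur) grown twice for 1 week each in Dubos broth at 37 °C, washed, then filtered to remove clumps. 25 × 10⁴ CFU per well in RPMI 1640 with 5 mM HEPES, 2 mM L-glutamine and 2% FBS. Compound added from DMSO stock; 5,6-[³H]-uracil added at 24 h, then 18 h at 37 °C.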

Experiment [4] deals with Mycobacterium tuberculosis. As to the kind of experiment: In vitro inhibition of Mycobacterium tuberculosis H37Rv, determined at 2 ug/mL. The experiment is classed as functional. A digest of the protocol:
as §2

Experiment [5] deals with Mycobacterium tuberculosis. As to the kind of experiment: In vitro inhibition of Mycobacterium tuberculosis H37Rv, determined at 20 ug/mL. The experiment is classed as functional. A digest of the protocol:
as §2

For experiment [6], the target named is T2, Amine oxidase [flavin-containing] B. As to the kind of experiment: Inhibition of Monoamine oxidase B from rat liver mitochondria. A digest of the protocol:
as §1

For `Nc1[nH]nc2c3ccccc3nc-2c1-c1ccc(F)cc1`, the IC50 entry in experiment [1] and in experiment [2] was “No inhibition” each time. For the same molecule, at 0.2 µg/mL the inhibition in experiment [3] was 0%. At 2 µg/mL the inhibition in experiment [4] was 0%. Besides, the inhibition (commonly the relative decrease from the control value, in per cent) at 20 µg/mL in experiment [5] came out at 35.1%.
As to `Nc1nnc2c([nH]c3ccccc32)c1-c1ccccc1`, the IC50 entry in experiment [1] and in experiment [2] was “No inhibition” each time. In experiment [3], this molecule gave an inhibition at 0.2 µg/mL of 2.3%. For the same molecule, testing at 2 µg/mL in experiment [4] gave an inhibition of 25.5%. The molecule further yielded an inhibition at 20 µg/mL in experiment [5] of 28.5%.
As for `CCn1c2ccccc2c2nnc(N)c(-c3ccc(C)cc3)c21`, the values for the IC50 entry in experiment [1] and in experiment [6] were “No inhibition” and 11 µM, respectively. Testing at 0.2 µg/mL in experiment [3] gave an inhibition of 0%. Besides, 2 µg/mL produced 0% inhibition in experiment [4]. For the same molecule, at 20 µg/mL the inhibition in experiment [5] was 30.1%.
For `Cn1c2ccccc2c2nnc(N)c(-c3ccccc3F)c21`, the IC50 (as a rule, the midpoint of a concentration-inhibition curve) in experiment [1] is “No inhibition”; in experiment [6], 41.6 µM. Moreover, the inhibition at 0.2 µg/mL in experiment [3] is 0%. Moreover, 2 µg/mL produced 0% inhibition in experiment [4]. At 20 µg/mL the inhibition in experiment [5] was 45.3%.
`CCn1c2ccccc2c2nnc(N)c(-c3ccccc3)c21`: the figures for the IC50 entry in experiment [1] and in experiment [6] were “No inhibition” and 72 µM, respectively. The molecule further yielded an inhibition at 0.2 µg/mL in experiment [3] of 0%. This molecule also returned an inhibition at 2 µg/mL in experiment [4] of 0%. The inhibition at 20 µg/mL in experiment [5] is 40.3%.

For the origin of these results see ChEMBL document CHEMBL1149191, “Novel pyridazino[4,3-b]indoles with dual inhibitory activity against Mycobacterium tuberculosis and monoamine oxidase” (J Med Chem, 2004).
